Assay results published in PubChem BioAssay.
Activity calls are given as the source filed them.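 Rule for the calls, unless noted: active = inhibition of the reporter signal at or above 50%; inactive = inhibition below 50%.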

Assays:
[1] = inhibitors of TNFa-induced NFkB p65 translocation, primary screen, imaging, HUVEC, MLSMR starter and 10KST1 sets (AID 438;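 active = inhibition above 20% together with a positive visual image hit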;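 note: compound added about 3h40 before a 20 min TNFalpha stimulation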;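 for inhibition: signal is the nuclear over cytoplasmic p65 intensity ratio per well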); conditions: HUVEC TNFa-induced p65 nuclear translocation; cell count: measured here: nuclei count (cytotoxicity indicator), at 2.08 µM; inhibition: at 2 µM, stronger effect = higher value, 0% TNFa-plus-vehicle, 100% no-TNFa wells
[2] = inhibitors of mutant huntingtin aggregation, primary screen, imaging, exon1htt(103Q)mCFP cells, high-content imaging (AID 483;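 active = visual image review flags a hit and inhibition of aggregation exceeds 20%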;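 note: compound exposure lasted 3 days before fixation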;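 for nuclei count: percent of the per-plate median nuclei count of sample wells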); conditions: exon1htt(103Q)mCFP cell line, aggregate imaging, at 2 µM; inhibition of aggregation: stronger effect = higher value; nuclei count: measured here: cell count, toxicity
[3] = inhibitors of E-selectin induction by TNFa, primary screen, imaging, HUVEC, immunofluorescence, MLSMR starter and 10KST1 sets (AID 487;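 active = visually confirmed hit in the image check and inhibition above 20%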;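 for inhibition: signal is fraction of cell area covered by stained E-selectin grains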;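 for nuclei count: 100% = median nuclei count of all wells on the same plate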); conditions: HUVEC TNFalpha-induced E-selectin immunofluorescence imaging, at 2 µM; inhibition: stronger effect = higher value; nuclei count: measured here: cell number, toxicity
[4] = biological target: Voltage-gated potassium channel subunit beta-2 (Rattus norvegicus) (UniProt P62483); test: KvBeta enzyme negative modulators, primary screen, biochemical, NADPH fluorescence (AID 622;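 active = fluorescence slope higher than the sample average by over 3 SD, cut at about -0.22 in these data, passing the limit was not always enough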;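 note: slope of raw intensity against log time taken from 70 to 1610 s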); conditions: recombinant KvBeta, 4-cyanobenzaldehyde reduction, at 10 µM, stronger effect = higher value
[5] = biological target: Voltage-gated potassium channel subunit beta-2 (Rattus norvegicus) (UniProt P62483); test: KvBeta positive modulators, primary screen, biochemical, NADPH fluorescence (AID 623;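 active = NADPH fluorescence slope more negative than the mean of all samples by about 3 SD, 99.7% confidence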;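 note: fluorescence intensity change per second fitted from 20 to 320 s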); conditions: Recombinant KvBeta, NADPH fluorescence decrease slope, 10 min; at 10 µM; stronger effect = lower value
[6] = biological target: Alpha-2C adrenergic receptor (Homo sapiens) (UniProt P18825); test: modulators of alpha2C/GIRK thallium flux, primary screen, cell-based, HEK293 alpha2C/GIRK1/2 (AID 624;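 active = fluorescence slope after compound addition differing from the mean of all screened samples at 99.7% confidence, in either direction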;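 note: slope of fluorescence ratio to pre-addition baseline per second over 15 to 24 s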); conditions: thallium flux BTC fluorescence, at 10 µM, actives lie on both sides
[7] = inhibitors of larval lipid processing in zebrafish, primary screen, whole organism, PED6 fluorescence, gall bladder and intestine (AID 686;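 active = a full or partial loss of lipid-probe fluorescence in the fish gall bladder, intestine or both, judged by eye; inactive = no fluorescence loss, or compound toxic to the fish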;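 note: larvae 5 to 7 days old with five fish per well; signal comes from phospholipase A2 cleavage of quenched PED6 carried via bile; overnight exposure to compound and PED6 before scoring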); conditions: Zebrafish larvae PED6 lipid processing, fluorescence scoring; screened at 20 µM (by protocol)
Procedure, shortened: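 system = live zebrafish larvae aged 5-7 days, whole organism | probe or stimulus = ingested quenched lipid PED6 at 100 nM | doses = 20 µM single dose | timing = overnight exposure | detection = fluorescence microscopy with visual scoring of gall bladder and intestine | read-out = visual per-well fluorescence inhibition score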

[8] = inhibitors of Sendai virus-induced IRF3 signaling, primary screen, TLR/RLR signaling modifier project, cell-based, Sendai virus stimulus, luciferase, 10K MLSCN set (AID 602276;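 active = inhibition at or above 50% at 10 µM; inactive = inhibition below 50%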;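 note: firefly luciferase from ISG56 promoter only with Renilla not read in this screen; 0% = Sendai virus plus DMSO and 100% = medium plus DMSO without virus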); conditions: HEK293 RL24 IRF3 luciferase reporter, at 10 µM, stronger effect = higher value
[9] = inhibitors of poly I:C-induced TLR3 signaling, primary screen, cell-based, poly I:C stimulus, luciferase, 10K MLSCN set (AID 602277); conditions: HEK293-TLR3 RL24 IRF3 luciferase reporter, at 10 µM, stronger effect = higher value

Alpha-2C adrenergic receptor (Homo sapiens), sequence (P18825 whole entry, looked up): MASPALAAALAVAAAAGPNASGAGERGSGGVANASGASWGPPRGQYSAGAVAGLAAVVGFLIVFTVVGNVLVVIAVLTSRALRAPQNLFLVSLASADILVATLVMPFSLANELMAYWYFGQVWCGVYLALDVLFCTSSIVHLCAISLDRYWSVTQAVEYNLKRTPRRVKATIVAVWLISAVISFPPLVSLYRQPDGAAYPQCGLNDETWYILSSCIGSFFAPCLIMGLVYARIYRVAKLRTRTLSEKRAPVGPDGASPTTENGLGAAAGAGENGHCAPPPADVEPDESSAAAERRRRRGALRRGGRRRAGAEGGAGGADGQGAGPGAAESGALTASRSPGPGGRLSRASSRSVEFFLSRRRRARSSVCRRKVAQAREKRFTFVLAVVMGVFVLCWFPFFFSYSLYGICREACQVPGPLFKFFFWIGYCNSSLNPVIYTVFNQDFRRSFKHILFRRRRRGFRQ
Voltage-gated potassium channel subunit beta-2 (Rattus norvegicus), sequence (P62483 whole entry, looked up): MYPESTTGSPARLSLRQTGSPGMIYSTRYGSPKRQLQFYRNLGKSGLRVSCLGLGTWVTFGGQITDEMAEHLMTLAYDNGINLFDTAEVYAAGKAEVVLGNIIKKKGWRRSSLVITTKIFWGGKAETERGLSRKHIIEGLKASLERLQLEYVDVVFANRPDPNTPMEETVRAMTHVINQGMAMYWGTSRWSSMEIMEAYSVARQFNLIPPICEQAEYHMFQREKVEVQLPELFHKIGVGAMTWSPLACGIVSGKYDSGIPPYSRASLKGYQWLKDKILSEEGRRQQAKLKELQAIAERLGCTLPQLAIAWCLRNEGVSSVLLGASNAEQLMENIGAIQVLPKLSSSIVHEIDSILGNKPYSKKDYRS

| SMILES | cell count [1] | inhibition [1] | inhibition of aggregation [2] | nuclei count [2] [%] | inhibition [3] | nuclei count [3] [%] | fluorescence slope [4] | NADPH fluorescence slope [5] | slope [6] | outcome [7] | inhibition [8] | inhibition [9] |
| --- | --- | --- | --- | --- | --- | --- | --- | --- | --- | --- | --- | --- |
| Cn1c(=O)c2c(nc(NCCCO)n2Cc2cccc(Br)c2)n(C)c1=O | 705 | -1.8% (inactive) | 1.7% (inactive) | 108 | 25.3% (inactive) | 92.8 | -0.349 (inactive) | -4.6e-05 (inactive) | 0.00493 (inactive) | inactive | 14.9% (inactive) | 14.1% (inactive) |
| CCC(=O)Oc1ccc(C/C(=N\O)c2ccc(O)cc2O)o1 | 405 | 1.5% (inactive) | 24.3% (inactive) | 95.9 | -54.6% (inactive) | 115 | -0.502 (inactive) | 4.5e-05 (inactive) | 0.00444 (inactive) | inactive | -8.2% (inactive) | -21.3% (inactive) |
| Cc1nonc1NC(=O)c1ccccc1Br | 620 | 9.6% (inactive) | 28.1% (inactive) | 96.4 | 52.4% (inactive) | 60 | -0.346 (inactive) | -5.8e-05 (inactive) | 0.00524 (inactive) | inactive | 12% (inactive) | 22.4% (inactive) |
| O=C(Nc1cc(C(=O)N2CCCC2)ccc1N1CCCC1)c1ccccc1F | 612 | 2% (inactive) | -12.8% (inactive) | 107 | -93% (inactive) | 95.8 | -0.343 (inactive) | -7.2e-05 (inactive) | 0.00481 (inactive) | inactive | -1.26% (inactive) | -54% (inactive) |
| O=C(Nc1nnc(C2CCCC2)s1)C1CCN(S(=O)(=O)c2ccc(Cl)cc2)CC1 | 349 | 0% (inactive) | 18.7% (inactive) | 85.1 | -83.1% (inactive) | 104 | -0.345 (inactive) | -1.7e-05 (inactive) | 0.00671 (inactive) | inactive | 13.4% (inactive) | 6.21% (inactive) |
| COc1cc(CC(=O)Oc2ccc3c(c2)OCO3)cc(OC)c1OC | 469 | 1.1% (inactive) | -5.8% (inactive) | 112 | -79.4% (inactive) | 101 | -0.392 (inactive) | -5.2e-05 (inactive) | 0.00391 (inactive) | inactive | 2.88% (inactive) | 99% (active) |
| O=C(Nc1ccc(-c2nc3ncccc3o2)cc1)c1ccc(Br)o1 | 340 | 25.6% (inactive) | -3.8% (inactive) | 89.7 | 8.6% (inactive) | 100 | -0.125 (active) | -3.3e-06 (inactive) | 0.00525 (inactive) | inactive | -28.6% (inactive) | -98.2% (inactive) |
| CC(C)c1cc(C(=O)Nc2cccnc2)no1 | 250 | -2.8% (inactive) | -12.9% (inactive) | 103 | -9.6% (inactive) | 115 | -0.398 (inactive) | -6.1e-05 (inactive) | 0.00525 (inactive) | inactive | -22.1% (inactive) | -67.3% (inactive) |
| CS(=O)(=O)N(CC(=O)Nc1ccc2c(c1)OCO2)Cc1ccc(Cl)cc1 | 303 | 8.9% (inactive) | -3.1% (inactive) | 92 | -20.4% (inactive) | 88.8 | -0.428 (inactive) | -6.6e-05 (inactive) | 0.00445 (inactive) | inactive | 11.9% (inactive) | 17.7% (inactive) |
| Cc1ccc(S(=O)(=O)N2CCN(c3nc(C)nc4sc(C)c(C)c34)CC2)cc1 | 345 | 10.5% (inactive) | -6.6% (inactive) | 110 | -191% (inactive) | 108 | -0.387 (inactive) | -5.6e-05 (inactive) | 0.0062 (inactive) | inactive | 5.42% (inactive) | 4.33% (inactive) |
| CCn1nnnc1SCC(=O)N1c2ccccc2CCc2ccccc21 | 568 | -4.6% (inactive) | 2% (inactive) | 96.3 | -32.7% (inactive) | 117 | -0.377 (inactive) | -5.8e-05 (inactive) | 0.00737 (inactive) | inactive | 1.39% (inactive) | 1.68% (inactive) |
| O=C(c1cc2nc(-c3ccco3)cc(C(F)(F)F)n2n1)N1CCN(c2ccccn2)CC1 | 746 | -10.5% (inactive) | 2.8% (inactive) | 101 | 32.7% (inactive) | 107 | -0.357 (inactive) | -6.7e-05 (inactive) | 0.00309 (inactive) | inactive | 10.1% (inactive) | -6.91% (inactive) |
| Cc1ccc(S(=O)(=O)NCC(c2cccnc2)N(C)C)cc1 (stereo unspecified) | 453 | -1.9% (inactive) | 2.5% (inactive) | 106 | -33.6% (inactive) | 127 | -0.464 (inactive) | -9.5e-06 (inactive) | 0.00528 (inactive) | inactive | 7.09% (inactive) | 15.6% (inactive) |
